{"source": "paper PMC10077533", "about": "(ACS Omega, 2023)", "key": {"[1]": {"tested_on": "MDA-MB-468 breast cancer cells", "assay": "JC-1 staining, mitochondrial membrane potential by flow cytometry", "type": "cell-based, human", "settings": "MDA-MB-468, positive control, 5μM CCCP"}, "ct-DNA": {"tested_on": "ct-DNA", "settings": "obtained from the literature; cited from earlier work"}, "calf-thymus DNA (ct-DNA)": {"tested_on": "calf-thymus DNA (ct-DNA)", "settings": "classical DNA intercalator, comparison value; cited from earlier work"}, "[2]": {"tested_on": "MDA-MB-468 breast cancer cells", "assay": "γ-H2AX staining, detection of DNA damage", "type": "cell-based, human", "settings": "MDA-MB-468, 50 μM", "method_in_brief": "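MDA-MB-468 cells treated with test compound, then immunocytochemically stained for γ-H2AX, with untreated cells as control. DNA damage imaged as red fluorescence, and red fluorescence intensity quantified.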"}}, "data": [{"smiles": "N#CC(C#N)=NNc1cccc(Cl)c1", "note": "[CCCP, carbonyl cyanide m-chlorophenylhydrazone]", "values": [{"measurement": "cells with damaged mitochondria (JC-1 monomers)", "setting": "[1]", "value": 76.98, "unit": "%"}, {"measurement": "cells with healthy mitochondria (red + green fluorescing JC-1 aggregates)", "setting": "[1]", "value": 22.08, "unit": "%"}]}, {"smiles": "CC[n+]1c(-c2ccccc2)c2cc(N)ccc2c2ccc(N)cc21", "note": "[EtBr, ethidium bromide]", "values": [{"measurement": "KEtBr, EtBr binding constant", "setting": "ct-DNA", "value": "1.0 × 10^7 M^–1"}, {"measurement": "Kb value of EtBr (KEtBr)", "setting": "calf-thymus DNA (ct-DNA)", "value": "7 × 10^5 M^–1"}]}, {"smiles": "N.N.[Cl][Pt][Cl]", "note": "[cisplatin]", "values": [{"measurement": "γH2AX (phosphorylated histone) staining", "setting": "[2]", "value": "DNA damage"}]}]}
